Test results from publication PMC9677924 (International Journal of Nanomedicine, 2022).
In brackets after ≈: the same amount, converted by molar mass.

Key:
MCF-7/HER2 cells = test: In vitro cytotoxicity, MTT assay; type: cell-based; conditions: Homo sapiens, MCF7, 48 h, read-out: IC50 (ng/mL) Free Drug
In short: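 MCF-7/HER2 cells grown in DMEM/F12 with 10% FBS and 1% penicillin/streptomycin/amphotericin B at 37 °C, 5% CO2. Seeded at 1×10^4 cells/well for 24 h, then exposed to test compounds (free or nanocarrier forms) at 1~500 ng/mL. Methods give a 48 h exposure; the figure legend gives 72 h. Then 0.5 mg/mL MTT for 3 h, formazan dissolved in DMSO, absorbance read at 550 nm.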

[1] = In vivo pharmacokinetic studies; set-up: species or system Sprague-Dawley rats
[2] = In vivo biodistribution studies in MCF-7/HER2 tumor-bearing mice; set-up: species or system nude mice; conditions: 8 h after administration; liver and kidneys
Biosafety examination = type: in vivo, nude mice; conditions: after the Q3D×4 regimen
In short: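 Organs and tumors came from the MCF-7/HER2 xenograft nude-mouse study (IV dosing every 3 days ×4). Tail morphology was examined on day 24. On day 28 after administration, tissues were fixed in 4% paraformaldehyde. Heart, liver, spleen, lungs and kidneys were H&E-stained and scored for inflammatory cell infiltration.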

[3] = In vitro release of docetaxel and pictilisib; type: physicochemical; conditions: after 12 h
MCF-7/HER2 tumors = test: In vivo tumor inhibition studies; set-up: species or system nude mice; conditions: day 24, compared with the PBS group; IV Q3D×4
In short: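 Female nude mice (7 weeks) injected s.c. in the right thigh with 1×10^6 MCF-7/HER2 cells, plus 20 μg estradiol valerate in sesame oil s.c. in the neck. At ~100 mm3, mice were randomized to 10 groups (n=4, saline control). They received IV tail-vein doses equivalent to 5 mg/kg taxane and/or 2.5 mg/kg PI3K inhibitor every 3 days ×4. Volume (L×W²/2) and body weight were recorded every 3 days. Tumors were excised and weighed on day 24.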

[4] = cited from earlier work
[5] = cited from earlier work; remark: listed apart in the source
[6] = female, Sprague-Dawley, rat, plasma, iv, 5 mg/kg
[7] = female, Sprague-Dawley, rat, plasma, iv, 2.5 mg/kg

Row | AUC(0-inf) [1, 6] | AUC(0-t) [1, 6] | Vd [1, 6] | clearance [1, 6] | half-life [1, 6] | Relative bioavailability (%) of DTX ([1]; relative to Free DTX, IV 5 mg/kg BW DTX, rats) | AUC(0-inf) [1, 7] | AUC(0-t) [1, 7] | Vd [1, 7] | half-life [1, 7] | C0 (μg/mL) of PIC ([1]; pictilisib in plasma, IV 2.5 mg/kg BW PIC, rats, n=3, listed as Free PIC, 2.5 mg/kg) | SMILES | IC50 (MCF-7/HER2 cells) | accumulation of DTX in major organs [2] | liver, H&E staining (inflammatory cell infiltration) (Biosafety examination) | precipitation in the dialysis bag [3] | tumor weights / tumor inhibition (MCF-7/HER2 tumors) | log P [4] | pKa [5]
1 | 524 ± 37 ng·h/mL | 487 ± 37 ng·h/mL | 73.4 ± 5.22 L/kg | 160 mL/min/kg | 5.32 ± 0.24 h | 100% | – | – | – | – | – | CC(=O)O[C@@]12CO[C@@H]1C[C@H](O)[C@@]1(C)C(=O)[C@H](O)C3=C(C)[C@@H](OC(=O)[C@H](O)[C@@H](NC(=O)OC(C)(C)C)c4ccccc4)C[C@@](O)([C@@H](OC(=O)c4ccccc4)[C@H]21)C3(C)C [DTX, docetaxel] | 12.5 ± 2.69 ng/mL (≈ 0.0155 µM) | higher accumulation in the liver and kidneys | slight liver damage | – | – | – | –
2 | – | – | – | – | – | – | 536 ± 44 ng·h/mL | 530 ± 46 ng·h/mL | 19.7 ± 6.27 L/kg | 2.92 ± 0.97 h | 0.691 ± 0.115 µg/mL | CS(=O)(=O)N1CCN(Cc2cc3nc(-c4cccc5[nH]ncc45)nc(N4CCOCC4)c3s2)CC1 [PIC, pictilisib] | 86.8 ± 17.6 ng/mL (≈ 0.169 µM) | – | – | precipitation in the free PIC group was observed | little antitumor efficacy | 1.96 | 13.19
